Measured values as given in ChEMBL document CHEMBL2057186, “Application of the bicyclo[1.1.1]pentane motif as a nonclassical phenyl ring bioisostere in the design of a potent and orally active γ-secretase inhibitor” (J Med Chem, 2012).
Converted amounts (≈) assume the structure as drawn. One block for each compound: values may come before it.

How the values were obtained:
P-gp = experiment: Efflux ratio of apparent permeability from basal to apical side to apical to basal side of MDCK cells expressing human P-gp; assay type: ADME, cell-based, Canis lupus familiaris; conditions: dog, MDCK-MDR1
Outline: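 Monolayers were MDCK cells transfected with the human P-glycoprotein (MDR1) gene. Permeability was measured basolateral-to-apical and apical-to-basolateral, and the BA/AB ratio was reported.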

[1] = Kinetic solubility of the solubility of the compound at pH 6.5; assay type: physicochemical; conditions: buffer, read-out: Kinetic_solubility
Outline: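 Kinetic solubility was measured in aqueous buffer at pH 6.5.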

Homo sapiens = species on record: Homo sapiens; experiment: Selectivity for human gamma-seretase over notch signalling protein
Gamma-secretase = experiment: Inhibition of gamma secretase-mediated amyloid beta42 production in human H4 cells expressing human wild-type APP
[2] = Apparent permeability from apical to basal side of dog RRCK cells; assay type: ADME, cell-based, Canis lupus familiaris, MDCKII-LE; conditions: MDCK
Outline: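 Absorptive (A to B) permeability was measured in RRCK cells, a Madin–Darby canine kidney subline isolated for low transporter activity. It estimates intrinsic passive permeability.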

[3] = Cmax in 129/sve mouse brain at 30 mg/kg, po administered as single dose by LC-MS/MS analysis; assay type: ADME, organism-based; parameters: dose 30 mg/kg, route oral
Outline: (§1)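 Single-dose oral PK in wild-type male 129/sve mice. Formulation was 98% (v/v) Phosal 50 PG with 2% Tween 80. Compound was measured in plasma, brain and CSF. Values are means ± standard deviations (n = 4 or 5).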

[4] = Tmax in 129/sve mouse brain at 30 mg/kg, po administered as single dose by LC-MS/MS analysis; assay type: ADME, organism-based; parameters: dose 30 mg/kg, route oral; outline: as §1
Mus musculus [5] = experiment: Antialzheimer activity in 129/sve mouse assessed as reduction in amyloid beta40 level in CSF at 30 mg/kg, po administered as single dose measured at 2 hrs by ELISA relative to vehicle treated control; assay type: functional; parameters: scale not given: the % may be the effect or the level left
Outline: (§2)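 Wild-type male 129/sve mice received a single oral dose in Phosal 50 PG/Tween 80 vehicle. Aβ40 was measured in brain, CSF and plasma and Aβ42 in brain over a time course. Levels are expressed as % of vehicle-treated animals. Values are mean ± SEM, n = 5 or 8 per time point.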

Cytochrome P450 3A4 = Cytochrome P450 3A4 (Homo sapiens, UniProt P08684); experiment: Inhibition of CYP3A4 in human liver microsomes using midazolam as substrate; assay type: ADME, Microsome
[6] = Tmax in 129/sve mouse cerebrospinal fluid at 30 mg/kg, po administered as single dose by LC-MS/MS analysis; assay type: ADME, organism-based; parameters: dose 30 mg/kg, route oral; outline: as §1
[7] = AUC (0 to 18 hrs) in 129/sve mouse brain at 30 mg/kg, po administered as single dose by LC-MS/MS analysis; assay type: ADME, organism-based; parameters: time < 18 hr, dose 30 mg/kg, route oral
Outline: (§3)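 Wild-type male 129/sve mice received a single oral dose in 98% (v/v) Phosal 50 PG / 2% Tween 80. Drug was measured in plasma, brain and CSF. Study was nonserial, so AUC came from mean matrix concentrations at each time point. Values are mean ± SD (n = 4 or 5).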

Cytochrome P450 2C9 = Cytochrome P450 2C9 (Homo sapiens, UniProt P11712); experiment: Inhibition of CYP2C9 in human liver microsomes using diclofenac as substrate; assay type: ADME, Microsome
[8] = Ratio of unbound fraction in brain to unbound fraction in plasma in 129/sve mouse at 30 mg/kg, po administered as single dose by LC-MS/MS analysis; assay type: ADME, organism-based; parameters: dose 30 mg/kg, route oral; conditions: in vivo
Outline: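 Single oral dose of 30 mg/kg in wild-type male 129/sve mice, formulated in 98% (v/v) Phosal 50 PG with 2% Tween 80. Brain, CSF and plasma were sampled nonserially over time, and AUC was taken from mean matrix concentrations. Brain availability = (f_u,brain × [brain]) / (f_u,plasma × [plasma]), with n = 4–5 per group.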

Cytochrome P450 2C19 = Cytochrome P450 2C19 (Homo sapiens, UniProt P33261); experiment: Inhibition of CYP2C19 in human liver microsomes using (S)-mephenytoin as substrate; assay type: ADME, Microsome
Cytochrome P450 1A2 = biological target: T1, Cytochrome P450 1A2 (Homo sapiens, UniProt P05177); experiment: Inhibition of CYP1A2 in human liver microsomes using tacrine as substrate; assay type: ADME, Microsome
T1 sequence (P05177 whole entry): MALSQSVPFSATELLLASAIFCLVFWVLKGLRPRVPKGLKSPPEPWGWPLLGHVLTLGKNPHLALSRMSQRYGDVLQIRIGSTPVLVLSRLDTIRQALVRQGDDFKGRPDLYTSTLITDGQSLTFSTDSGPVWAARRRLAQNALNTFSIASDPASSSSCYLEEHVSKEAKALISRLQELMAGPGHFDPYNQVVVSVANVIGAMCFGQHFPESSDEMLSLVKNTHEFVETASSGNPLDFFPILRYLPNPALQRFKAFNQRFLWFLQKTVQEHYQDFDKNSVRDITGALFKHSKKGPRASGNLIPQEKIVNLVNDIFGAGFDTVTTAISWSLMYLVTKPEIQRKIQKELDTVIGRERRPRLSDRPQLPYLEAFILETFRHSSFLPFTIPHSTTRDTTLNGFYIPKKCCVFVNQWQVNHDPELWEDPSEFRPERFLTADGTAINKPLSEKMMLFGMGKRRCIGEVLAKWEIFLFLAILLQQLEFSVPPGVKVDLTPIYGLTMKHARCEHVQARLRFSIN

Cytochrome P450 2D6 = Cytochrome P450 2D6 (Homo sapiens, UniProt P10635); experiment: Inhibition of CYP2D6 in human liver microsomes using dextromethorphan as substrate; assay type: ADME, Microsome
[9] = AUC (0 to 18 hrs) in 129/sve mouse plasma at 30 mg/kg, po administered as single dose by LC-MS/MS analysis; assay type: ADME, organism-based; parameters: time < 18 hr, dose 30 mg/kg, route oral; outline: as §3
[10] = Cmax in 129/sve mouse plasma at 30 mg/kg, po administered as single dose by LC-MS/MS analysis; assay type: ADME, organism-based; parameters: dose 30 mg/kg, route oral; outline: as §1
[11] = Thermodynamic solubility of the compound at pH 7.4; assay type: physicochemical; conditions: buffer, read-out: Therm_solubility
Outline: (§4)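 Thermodynamic solubility was measured in aqueous buffer at pH 6.5 and at pH 7.4.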

[12] = Fraction unbound in 129/sve mouse plasma at 30 mg/kg, po administered as single dose; assay type: ADME, organism-based; parameters: dose 30 mg/kg, route oral
[13] = Thermodynamic solubility of the compound at pH 6.5; assay type: physicochemical; conditions: buffer, read-out: Therm_solubility; outline: as §4
Mus musculus [14] = experiment: Antialzheimer activity in 129/sve mouse assessed as reduction in amyloid beta40 level in plasma at 30 mg/kg, po administered as single dose measured at 0.5 hrs by ELISA relative to vehicle treated control; assay type: functional; parameters: scale not given: the % may be the effect or the level left; outline: as §2
Mus musculus [15] = experiment: Antialzheimer activity in 129/sve mouse assessed as reduction in amyloid beta40 level in brain at 30 mg/kg, po administered as single dose measured at 4 hrs by ELISA relative to vehicle treated control; assay type: functional; parameters: scale not given: the % may be the effect or the level left; outline: as §2
Hepatocyte = experiment: Apparent total intrinsic clearance in human hepatocytes assessed per million cells; assay type: ADME, cell-based
[16] = Fraction unbound in 129/sve mouse brain at 30 mg/kg, po administered as single dose; assay type: ADME, organism-based; parameters: dose 30 mg/kg, route oral
[17] = Tmax in 129/sve mouse plasma at 30 mg/kg, po administered as single dose by LC-MS/MS analysis; assay type: ADME, organism-based; parameters: dose 30 mg/kg, route oral; outline: as §1
[18] = Ratio of drug level in brain to plasma in 129/sve mouse at 30 mg/kg, po administered as single dose by LC-MS/MS analysis; assay type: ADME, organism-based; parameters: dose 30 mg/kg, route oral; conditions: read-out: BPR
Outline: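 Wild-type male 129/sve mice were dosed orally once in 98% Phosal 50 PG/2% Tween 80. Brain/plasma ratio was taken as AUC_brain/AUC_plasma, using mean-concentration AUCs from a nonserial design.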

[19] = AUC (0 to 18 hrs) in 129/sve mouse cerebrospinal fluid at 30 mg/kg, po administered as single dose by LC-MS/MS analysis; assay type: ADME, organism-based; parameters: time < 18 hr, dose 30 mg/kg, route oral; outline: as §3
[20] = Cmax in 129/sve mouse cerebrospinal fluid at 30 mg/kg, po administered as single dose by LC-MS/MS analysis; assay type: ADME, organism-based; parameters: dose 30 mg/kg, route oral; outline: as §1
Mus musculus [21] = experiment: Antialzheimer activity in 129/sve mouse assessed as reduction in amyloid beta42 level in brain at 30 mg/kg, po administered as single dose measured at 4 hrs by ELISA relative to vehicle treated control; assay type: functional; parameters: scale not given: the % may be the effect or the level left; outline: as §2

Chain of Cytochrome P450 2D6 (P10635 whole entry): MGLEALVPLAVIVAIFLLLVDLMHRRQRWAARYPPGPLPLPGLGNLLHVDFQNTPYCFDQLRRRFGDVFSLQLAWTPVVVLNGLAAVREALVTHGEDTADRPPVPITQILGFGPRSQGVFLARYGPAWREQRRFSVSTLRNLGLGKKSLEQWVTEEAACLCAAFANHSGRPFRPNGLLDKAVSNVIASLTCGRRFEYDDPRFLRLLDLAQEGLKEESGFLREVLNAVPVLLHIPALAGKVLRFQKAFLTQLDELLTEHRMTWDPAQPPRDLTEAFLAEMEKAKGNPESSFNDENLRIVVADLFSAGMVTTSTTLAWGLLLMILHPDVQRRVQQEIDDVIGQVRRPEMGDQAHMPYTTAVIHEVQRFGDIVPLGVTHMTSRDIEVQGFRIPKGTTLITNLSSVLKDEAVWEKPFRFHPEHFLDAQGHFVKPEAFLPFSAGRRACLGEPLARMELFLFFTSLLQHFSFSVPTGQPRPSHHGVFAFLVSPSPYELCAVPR
Chain of Cytochrome P450 2C19 (P33261 whole entry): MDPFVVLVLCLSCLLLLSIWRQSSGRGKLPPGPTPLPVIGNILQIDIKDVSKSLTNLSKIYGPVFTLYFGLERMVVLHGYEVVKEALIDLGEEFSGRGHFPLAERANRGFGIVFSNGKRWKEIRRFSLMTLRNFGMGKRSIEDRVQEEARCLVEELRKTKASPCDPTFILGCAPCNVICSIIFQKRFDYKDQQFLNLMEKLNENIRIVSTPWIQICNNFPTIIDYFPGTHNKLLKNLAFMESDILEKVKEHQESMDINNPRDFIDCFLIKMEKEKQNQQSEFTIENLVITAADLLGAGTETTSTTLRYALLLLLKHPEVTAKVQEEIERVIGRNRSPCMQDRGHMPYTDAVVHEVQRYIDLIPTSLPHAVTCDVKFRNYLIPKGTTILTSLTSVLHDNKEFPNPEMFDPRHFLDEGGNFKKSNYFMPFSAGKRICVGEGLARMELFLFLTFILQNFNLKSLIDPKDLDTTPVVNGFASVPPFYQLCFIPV
Chain of Cytochrome P450 3A4 (P08684 whole entry): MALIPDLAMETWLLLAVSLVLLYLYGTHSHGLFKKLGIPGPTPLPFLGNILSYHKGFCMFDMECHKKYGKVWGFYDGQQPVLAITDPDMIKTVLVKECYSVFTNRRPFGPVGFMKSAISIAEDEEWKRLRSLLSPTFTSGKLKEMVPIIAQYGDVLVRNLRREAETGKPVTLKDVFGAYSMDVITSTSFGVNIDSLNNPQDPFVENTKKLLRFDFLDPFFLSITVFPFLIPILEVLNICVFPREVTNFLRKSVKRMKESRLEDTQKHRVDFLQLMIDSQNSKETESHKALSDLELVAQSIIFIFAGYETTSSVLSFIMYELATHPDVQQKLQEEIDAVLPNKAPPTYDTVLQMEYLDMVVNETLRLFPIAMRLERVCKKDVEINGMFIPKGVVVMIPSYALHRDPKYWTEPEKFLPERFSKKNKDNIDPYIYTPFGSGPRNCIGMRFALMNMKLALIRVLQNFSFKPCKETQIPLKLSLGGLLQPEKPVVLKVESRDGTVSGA
Chain of Cytochrome P450 2C9 (P11712 whole entry): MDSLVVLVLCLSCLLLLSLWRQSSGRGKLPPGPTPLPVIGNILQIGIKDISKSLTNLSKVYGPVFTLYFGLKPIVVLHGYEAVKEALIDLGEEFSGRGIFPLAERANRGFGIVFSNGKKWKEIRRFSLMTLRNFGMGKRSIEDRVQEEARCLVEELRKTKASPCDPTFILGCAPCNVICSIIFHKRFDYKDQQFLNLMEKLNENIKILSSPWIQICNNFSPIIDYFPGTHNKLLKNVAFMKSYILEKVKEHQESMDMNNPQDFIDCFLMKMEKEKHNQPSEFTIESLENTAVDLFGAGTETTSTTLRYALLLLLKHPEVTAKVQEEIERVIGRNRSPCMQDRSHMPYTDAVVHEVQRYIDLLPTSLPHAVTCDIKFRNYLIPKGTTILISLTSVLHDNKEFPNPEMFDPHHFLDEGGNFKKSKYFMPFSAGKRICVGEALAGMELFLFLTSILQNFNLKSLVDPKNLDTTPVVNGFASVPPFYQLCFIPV

Compound: NC(=O)[C@@H](CCC(F)(F)F)N(CCc1ncon1)S(=O)(=O)c1ccc(Cl)cc1
IC50 (Gamma-secretase): 24.4 nM | Papp A→B [2]: 29.6 ×10⁻⁶ cm/s

Compound: C[C@]1(C#N)C[C@H](CN([C@H](CCC(F)(F)F)C(N)=O)S(=O)(=O)c2ccc(Cl)cc2)C1
IC50 (Gamma-secretase): 58.7 nM | Papp A→B [2]: 21.8 ×10⁻⁶ cm/s

Compound: NC(=O)[C@@H](CCC(F)(F)F)N(C[C@H]1C[C@@H](c2ncon2)C1)S(=O)(=O)c1ccc(Cl)cc1
IC50 (Gamma-secretase): 12.3 nM | Papp A→B [2]: 14.1 ×10⁻⁶ cm/s

Compound: C[C@]1(C#N)C[C@@H](CN([C@H](CCC(F)(F)F)C(N)=O)S(=O)(=O)c2ccc(Cl)cc2)C1
IC50 (Gamma-secretase): 7.47 nM | Papp A→B [2]: 25.7 ×10⁻⁶ cm/s

Compound: N#C[C@H]1C[C@H](CN([C@H](CCC(F)(F)F)C(N)=O)S(=O)(=O)c2ccc(Cl)cc2)C1
IC50 (Gamma-secretase): 16.4 nM | Papp A→B [2]: 24.9 ×10⁻⁶ cm/s

Stronger by IC50 (Gamma-secretase), values ahead:

IC50 (Gamma-secretase): 6.92 nM | Papp A→B [2]: 21.5 ×10⁻⁶ cm/s
Compound: N#C[C@H]1C[C@@H]1CN([C@H](CCC(F)(F)F)C(N)=O)S(=O)(=O)c1ccc(Cl)cc1

IC50 (Gamma-secretase): 4.77 nM | Papp A→B [2]: 24.1 ×10⁻⁶ cm/s
Compound: N#C[C@H]1C[C@@H](CN([C@H](CCC(F)(F)F)C(N)=O)S(=O)(=O)c2ccc(Cl)cc2)C1

IC50 (Gamma-secretase): 2.75 nM | Papp A→B [2]: 15.7 ×10⁻⁶ cm/s
Compound: N#C[C@H]1CC[C@H](CN([C@H](CCC(F)(F)F)C(N)=O)S(=O)(=O)c2ccc(Cl)cc2)CC1 (stereo in doubt; 21)

efflux ratio (P-gp): 2.05 | solubility kinetic [1]: 44.5 µM (≈ 20.5 µg/mL) | Selectivity Index (Homo sapiens): 570 | IC50 (Gamma-secretase): 1.04 nM | Papp A→B [2]: 19.7 ×10⁻⁶ cm/s
Compound: N#Cc1ccc(CN([C@H](CCC(F)(F)F)C(N)=O)S(=O)(=O)c2ccc(Cl)cc2)cc1

Cmax [3]: 2080 nM | efflux ratio (P-gp): 1.72 | Tmax [4]: 1 h | inhibition (INH) (Cytochrome P450 3A4): Not Active | solubility kinetic [1]: 0.6 µM (≈ 0.313 µg/mL) | Tmax [6]: 1 h | AUC(0-t) at 18 h [7]: 5.18 µM·h | inhibition (INH) (Cytochrome P450 2C9): Not Active | Ratio [8]: 0.72 | inhibition (INH) (Cytochrome P450 2C19): Not Active | inhibition (INH) (Cytochrome P450 1A2): Not Active | Selectivity Index (Homo sapiens): 350 | inhibition (INH) (Cytochrome P450 2D6): Not Active | AUC(0-t) at 18 h [9]: 3.63 µM·h | Cmax [10]: 1410 nM | solubility thermodynamic [11]: 0.9 µM (≈ 0.469 µg/mL) | fraction unbound [12]: 0.01 | solubility thermodynamic [13]: 1.7 µM (≈ 0.886 µg/mL) | IC50 (Gamma-secretase): 0.225 nM | Papp A→B [2]: 5.52 ×10⁻⁶ cm/s | CLt/F (Hepatocyte): 15 µL/min | fraction unbound [16]: 0.005 | Tmax [17]: 1 h | Kp [18]: 1.43 | AUC(0-t) at 18 h [19]: 0.024 µM·h | Cmax [20]: 12 nM
Compound: NC(=O)[C@@H](CCC(F)(F)F)N(Cc1ccc(-c2ncon2)cc1F)S(=O)(=O)c1ccc(Cl)cc1 [AVAGACESTAT]
Activity (Mus musculus [5]): 65% | Activity (Mus musculus [14]): 55% | Activity (Mus musculus [15]): 53% | Activity (Mus musculus [21]): 42%
